Series [1] addresses T1, Cytochrome P450 1B1 (Homo sapiens, UniProt Q16678).
T1 sequence (Q16678 whole entry): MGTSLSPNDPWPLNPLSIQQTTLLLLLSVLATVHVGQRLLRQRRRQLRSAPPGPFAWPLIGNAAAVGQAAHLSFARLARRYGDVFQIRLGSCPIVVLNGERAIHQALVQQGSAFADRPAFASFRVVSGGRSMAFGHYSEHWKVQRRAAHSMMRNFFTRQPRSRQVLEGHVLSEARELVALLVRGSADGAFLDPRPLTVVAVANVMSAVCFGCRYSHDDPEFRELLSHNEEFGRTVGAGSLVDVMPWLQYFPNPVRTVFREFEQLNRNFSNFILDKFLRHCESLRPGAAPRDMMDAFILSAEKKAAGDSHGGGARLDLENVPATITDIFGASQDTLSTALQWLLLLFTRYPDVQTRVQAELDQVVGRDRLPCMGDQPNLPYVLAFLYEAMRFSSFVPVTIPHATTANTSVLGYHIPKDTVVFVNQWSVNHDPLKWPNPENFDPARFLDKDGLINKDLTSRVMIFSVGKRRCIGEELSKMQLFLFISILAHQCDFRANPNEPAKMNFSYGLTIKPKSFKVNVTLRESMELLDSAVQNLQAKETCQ
Description: Inhibition of human liver CYP1B1 expressed in Saccharomyces cerevisiae YY7 microsomal membranes at 5 to 10 uM using 7-ethoxyresorufin as substrate after 10 mins by fluorescence assay. Summed up: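 Single-concentration screen on CYP1B1 yeast microsomes at 5 µM (10 µM per methods), with 7-ER under the regenerating-system endpoint format: 10 min at 37 °C. Percentage inhibition versus a DMSO control; each compound tested twice.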

Series [2] has as its target T1, Cytochrome P450 1B1. The series is described as follows: Inhibition of human liver CYP1B1 expressed in Saccharomyces cerevisiae YY7 microsomal membranes using 7-ethoxyresorufin as substrate after 10 mins by fluorescence assay. Summed up:
(§1)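 Yeast microsomes (YY7 strain carrying human reductase) held 0.5 pmol CYP with an NADP+/glucose-6-phosphate/G6PDH regenerating system in KPi. Fluorogenic substrate per isoform: 7-ER, CEC, EOMCC or DBF. Six serial 1:20 dilutions were tested, DMSO ≤0.5%. Reactions ran 10 min at 37 °C and were stopped with Tris-acetonitrile. Endpoint fluorescence (530/590 nm for resorufin) was fitted by 4-parameter sigmoid. Triplicate, ≥3 experiments.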

Series [3] has as its target Cytochrome P450 2D6 (Homo sapiens, UniProt P10635). Description: Inhibition of human liver CYP2D6 expressed in Saccharomyces cerevisiae YY7 microsomal membranes using EOMCC as substrate after 10 mins by fluorescence assay. In kind it is ADME, Microsomal Membrane. In a few lines:
as §1

Series [4] has as its target T2, Cytochrome P450 1A1 (Homo sapiens, UniProt P04798).
T2 sequence (P04798 whole entry): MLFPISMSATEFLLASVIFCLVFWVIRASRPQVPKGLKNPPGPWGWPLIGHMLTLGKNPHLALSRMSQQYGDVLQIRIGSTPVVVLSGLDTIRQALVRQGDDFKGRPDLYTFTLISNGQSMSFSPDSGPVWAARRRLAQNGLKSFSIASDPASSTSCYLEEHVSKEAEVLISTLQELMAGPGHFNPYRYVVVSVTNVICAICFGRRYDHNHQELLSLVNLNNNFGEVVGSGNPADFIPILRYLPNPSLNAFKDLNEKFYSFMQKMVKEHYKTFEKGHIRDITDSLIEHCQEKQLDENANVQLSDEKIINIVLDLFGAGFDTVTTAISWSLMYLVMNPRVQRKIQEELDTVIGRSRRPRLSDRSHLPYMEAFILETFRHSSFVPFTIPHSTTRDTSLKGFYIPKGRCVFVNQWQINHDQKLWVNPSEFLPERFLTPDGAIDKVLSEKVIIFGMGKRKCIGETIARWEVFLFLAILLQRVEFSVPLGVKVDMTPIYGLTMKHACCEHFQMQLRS
Description: Inhibition of human liver CYP1A1 expressed in Saccharomyces cerevisiae YY7 microsomal membranes using 7-ethoxyresorufin as substrate after 10 mins by fluorescence assay. In kind it is ADME, Microsomal Membrane. Summed up:
as §1

For series [5], the target named is T3, Cytochrome P450 1A2 (Homo sapiens, UniProt P05177).
T3 sequence (P05177 whole entry): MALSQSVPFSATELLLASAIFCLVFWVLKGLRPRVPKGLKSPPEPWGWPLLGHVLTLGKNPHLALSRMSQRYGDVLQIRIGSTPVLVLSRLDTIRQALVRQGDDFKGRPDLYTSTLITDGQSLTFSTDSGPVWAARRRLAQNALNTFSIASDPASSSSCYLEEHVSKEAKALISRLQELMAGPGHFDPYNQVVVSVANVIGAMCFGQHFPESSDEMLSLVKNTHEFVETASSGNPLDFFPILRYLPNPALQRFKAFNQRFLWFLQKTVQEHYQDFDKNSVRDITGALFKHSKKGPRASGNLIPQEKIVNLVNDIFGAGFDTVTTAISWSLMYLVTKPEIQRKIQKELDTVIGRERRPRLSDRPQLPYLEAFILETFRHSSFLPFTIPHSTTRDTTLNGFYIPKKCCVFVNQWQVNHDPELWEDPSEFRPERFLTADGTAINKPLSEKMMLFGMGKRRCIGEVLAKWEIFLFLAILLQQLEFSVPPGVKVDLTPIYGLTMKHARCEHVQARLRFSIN
Description: Inhibition of human liver CYP1A2 expressed in Saccharomyces cerevisiae YY7 microsomal membranes using CEC as substrate after 10 mins by fluorescence assay. In kind it is ADME, Microsomal Membrane. Summed up:
as §1

The target in series [6] is Cytochrome P450 3A4 (Homo sapiens, UniProt P08684). The series is described as follows: Inhibition of human liver CYP3A4 expressed in Saccharomyces cerevisiae YY7 microsomal membranes using DBF as substrate after 10 mins by fluorescence assay. In kind it is ADME, Microsomal Membrane.
Sequence of Cytochrome P450 3A4 (P08684 whole entry): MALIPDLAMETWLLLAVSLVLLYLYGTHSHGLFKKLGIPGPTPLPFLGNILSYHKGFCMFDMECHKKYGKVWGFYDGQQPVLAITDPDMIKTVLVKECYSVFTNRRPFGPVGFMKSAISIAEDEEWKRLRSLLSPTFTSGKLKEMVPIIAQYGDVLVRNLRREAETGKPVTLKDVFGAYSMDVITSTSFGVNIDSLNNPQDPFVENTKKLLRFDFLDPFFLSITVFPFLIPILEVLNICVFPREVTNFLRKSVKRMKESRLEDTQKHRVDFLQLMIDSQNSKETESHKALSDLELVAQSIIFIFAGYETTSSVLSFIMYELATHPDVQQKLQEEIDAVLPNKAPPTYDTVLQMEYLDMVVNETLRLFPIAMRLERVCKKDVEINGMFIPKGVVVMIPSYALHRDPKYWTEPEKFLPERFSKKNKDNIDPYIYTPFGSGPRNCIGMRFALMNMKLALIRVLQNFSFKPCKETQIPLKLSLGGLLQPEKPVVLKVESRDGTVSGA
Series [7] addresses Cytochrome P450 2C9 (Homo sapiens, UniProt P11712). The series is described as follows: Inhibition of human liver CYP2C9 expressed in Saccharomyces cerevisiae YY7 microsomal membranes using DBF as substrate after 10 mins by fluorescence assay. In kind it is ADME, Microsomal Membrane.
The target of series [8] is Cytochrome P450 2C19 (Homo sapiens, UniProt P33261). Description: Inhibition of human liver CYP2C19 expressed in Saccharomyces cerevisiae YY7 microsomal membranes using DBF as substrate after 10 mins by fluorescence assay. In kind it is ADME, Microsomal Membrane.
Sequence of Cytochrome P450 2C19 (P33261 whole entry): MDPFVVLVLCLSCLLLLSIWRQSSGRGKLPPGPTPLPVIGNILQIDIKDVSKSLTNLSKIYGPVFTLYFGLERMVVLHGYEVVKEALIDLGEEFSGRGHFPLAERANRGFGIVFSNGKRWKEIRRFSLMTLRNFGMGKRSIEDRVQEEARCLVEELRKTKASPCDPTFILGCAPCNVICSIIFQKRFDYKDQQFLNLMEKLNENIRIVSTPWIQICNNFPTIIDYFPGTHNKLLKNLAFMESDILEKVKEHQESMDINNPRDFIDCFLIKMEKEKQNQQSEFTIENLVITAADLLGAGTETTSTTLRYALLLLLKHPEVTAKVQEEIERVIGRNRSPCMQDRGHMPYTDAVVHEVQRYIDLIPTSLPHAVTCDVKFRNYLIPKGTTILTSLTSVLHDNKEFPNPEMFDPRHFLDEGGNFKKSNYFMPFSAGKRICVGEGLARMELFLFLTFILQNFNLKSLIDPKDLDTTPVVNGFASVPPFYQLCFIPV
A short description of series [9]: Solubility of the compound in pH 7.4 PBS buffer. In kind it is physicochemical.
The target in series [10] is T4, CYP1B1 (Homo sapiens, UniProt Q16678).
T4 sequence (Q16678 whole entry): T1 sequence (Q16678 whole entry)
Description: Inhibition of human liver CYP1B1 expressed in Saccharomyces cerevisiae YY7 microsomal membranes at 1 uM using 7-ethoxyresorufin as substrate after 10 mins by fluorescence assay relative to control. Conditions: probe 7-ethoxyresorufin; call rule not given here.

Series [11] is described as follows: Solubility of the compound in pH 6.8 simulated intestinal fluid. In kind it is physicochemical.
Series [12] is described as follows: Solubility of the compound in pH 1.2 simulated gastric fluid. In kind it is physicochemical.
Series [13] addresses T1, Cytochrome P450 1B1. Description: Inhibition of human liver CYP1B1 expressed in HEK293 cells using CEC as substrate preincubated for 30 mins followed by substrate addition measured after 60 mins by fluorescence assay. In kind it is cell-based. Summed up: (§2)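 HEK293 cells adapted to suspension were lipid-transfected with pCDM/hCYP1B1, used 24–48 h later and resuspended at 4×10^6/mL. Wells of 100–200×10^3 cells, in triplicate, were preincubated with compound (1 nM–30 µM) for 30 min at 37 °C, 8% CO2. Substrate followed: 7-ER at 5 µM or CEC. Fluorescence was read over 60 min and IC50 obtained by sigmoidal fit.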

Series [14] concerns the target T1, Cytochrome P450 1B1. Description: Inhibition of CYP1B1 in human A2780cis cells assessed as potentiation of cisplatin-induced cytotoxicity at 2 times CYP1B1 inhibitory IC50 by MTT assay. Format: cell-based. (Tetrazolium assays rely on reduction of a dye to a coloured formazan, in cell work by metabolically active cells.)
Series [15] has as its target T1, Cytochrome P450 1B1. Description: Inhibition of human liver CYP1B1 expressed in Saccharomyces cerevisiae YY7 cells using 7-ethoxyresorufin as substrate after 10 mins by fluorescence assay. Format: cell-based. Summed up:
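Live S. cerevisiae YY7 carrying human CYP1B1 was grown in YP-galactose. Cells were harvested 16–20 h after induction, washed in TE (pH 7.4) and diluted 1:10.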

Series [16] has as its target T1, Cytochrome P450 1B1. The series is described as follows: Inhibition of human liver CYP1B1 expressed in HEK293 cells using 7-ethoxyresorufin as substrate preincubated for 30 mins followed by substrate addition measured after 60 mins by fluorescence assay. Format: cell-based. Summed up: as §2

Structures are written as SMILES. In brackets after ≈: the same amount, converted by molar mass.

Sequence of Cytochrome P450 2C9 (P11712 whole entry): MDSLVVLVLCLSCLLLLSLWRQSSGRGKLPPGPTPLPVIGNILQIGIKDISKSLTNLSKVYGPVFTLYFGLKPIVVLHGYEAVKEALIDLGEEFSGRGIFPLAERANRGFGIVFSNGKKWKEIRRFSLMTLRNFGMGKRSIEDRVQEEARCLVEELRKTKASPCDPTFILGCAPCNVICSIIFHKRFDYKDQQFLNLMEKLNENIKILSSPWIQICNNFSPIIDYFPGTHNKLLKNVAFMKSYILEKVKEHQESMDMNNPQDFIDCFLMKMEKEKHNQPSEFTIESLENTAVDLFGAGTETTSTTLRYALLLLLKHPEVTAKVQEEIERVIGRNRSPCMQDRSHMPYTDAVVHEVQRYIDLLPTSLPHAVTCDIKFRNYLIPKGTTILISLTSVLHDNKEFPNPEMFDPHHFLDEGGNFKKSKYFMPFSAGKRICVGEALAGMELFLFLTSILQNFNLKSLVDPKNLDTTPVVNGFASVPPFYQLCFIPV
Sequence of Cytochrome P450 2D6 (P10635 whole entry): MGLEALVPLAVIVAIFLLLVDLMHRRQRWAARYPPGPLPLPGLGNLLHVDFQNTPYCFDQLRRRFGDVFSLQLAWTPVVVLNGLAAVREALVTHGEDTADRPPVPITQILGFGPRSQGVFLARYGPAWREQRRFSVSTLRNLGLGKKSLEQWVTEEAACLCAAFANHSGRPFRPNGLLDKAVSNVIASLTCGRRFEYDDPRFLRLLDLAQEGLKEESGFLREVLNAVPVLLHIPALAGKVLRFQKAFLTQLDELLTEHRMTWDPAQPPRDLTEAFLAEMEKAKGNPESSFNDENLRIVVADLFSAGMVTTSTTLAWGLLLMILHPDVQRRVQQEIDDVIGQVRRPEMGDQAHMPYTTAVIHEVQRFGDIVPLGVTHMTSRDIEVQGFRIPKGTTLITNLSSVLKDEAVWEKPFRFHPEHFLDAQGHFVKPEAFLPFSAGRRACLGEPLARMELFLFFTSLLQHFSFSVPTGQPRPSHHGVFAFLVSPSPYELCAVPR

As usually defined, the IC50 is the concentration needed to halve the response being measured. A higher IC50 goes with weaker potency in that assay. As for `COc1cccc(/C=C/C(=O)c2cccnc2)c1`, the “inhibition (INH)” value in [1] is listed as “Active”. Also, the concentration for half-maximal inhibition (IC50) in [2] is 0.032 µM; in series [3], 1 µM; in series [4], 10.5 µM; in series [5], 0.752 µM; in series [6] it was 1.28 µM; in [7] it was above 20 µM. Further, the IC50 in series [8] is above 20 µM.
As a reminder, the solubility is the dissolved amount per volume that the medium holds. As a reminder, the inhibition is the percentage by which the read-out fell short of the control. On to `O=c1cc(-c2ccccc2)oc2c1ccc1ccccc12` [ALPHA-NAPHTHOFLAVONE], for which the figures for the solubility in series [9], in series [11] and in series [12] were 6.85 µg/mL (≈ 25.2 µM), 0.58 µg/mL (≈ 2.13 µM) and 6.45 µg/mL (≈ 23.7 µM), respectively. In addition, in [10], the inhibition at 10 min, 1 µM was above 80%. Moreover, the “inhibition (INH)” value in series [1] is reported as “Active”.
Consider `O=C(/C=C/c1cccnc1)c1cccc(Cl)c1`, for which the “inhibition (INH)” value in series [1] was “Active”. The concentration for half-maximal inhibition (IC50) in [2] was 0.059 µM; in [3] it was 10.6 µM; in [4], 3.4 µM; in series [5], 0.238 µM; in series [6] it was 12.5 µM; in series [7] it was above 20 µM. The same compound displayed an IC50 in series [8] above 20 µM.
Turning to `COc1ccc2cc(C(=O)/C=C/c3cccnc3)ccc2c1`, the half-maximal inhibitory concentration (IC50) in [13] was 0.004 µM; in [2], 0.009 µM; in series [3] it was 5 µM; in series [4] it was 0.795 µM; in [5], 1.2 µM; in series [7], above 20 µM. For the same compound, the IC50 in series [15] is 0.065 µM; in [16], 0.008 µM; in [8], above 20 µM. For the same compound, the solubility was 20.1 µg/mL (≈ 69.4 µM) in series [9], 0.27 µg/mL (≈ 0.933 µM) in series [11] and 538 µg/mL (≈ 1860 µM) in series [12]. The “inhibition (INH)” value was “Active” in series [1] and “Not Active” in series [14].
As to `O=C(/C=C/c1cccnc1)c1ccc2ccc3ccccc3c2c1`, the “inhibition (INH)” value in series [1] is reported as “Active”. Further, the 50% inhibitory concentration (IC50) is 0.048 µM in series [2]; 12 µM in series [3]; 0.122 µM in [4]; 1 µM in series [5]; 26 µM in series [6]; above 20 µM in [7]. The compound also registered a concentration for half-maximal inhibition (IC50) in series [8] above 20 µM.
`O=C(/C=C/c1ccc2ccccc2c1)c1cccnc1`: the IC50 in series [13] amounted to 0.004 µM; in series [2], 0.01 µM; in series [3] it was 10 µM; in [4] it was 0.742 µM; in series [5] it was 1.2 µM; in series [6] it was 18 µM. Further, the IC50 in series [7] was above 20 µM; in series [15] it was 0.064 µM; in [16], 0.053 µM; in [8] it was above 20 µM. The solubility in series [9] is 14.5 µg/mL (≈ 56 µM); in series [11], 0.45 µg/mL (≈ 1.74 µM); in [12], 68.6 µg/mL (≈ 264 µM). The results for the “inhibition (INH)” value in series [1] and in series [14] were “Active” and “Not Active”, respectively.

These data come from ChEMBL document CHEMBL4007432, “Discovery and characterization of novel CYP1B1 inhibitors based on heterocyclic chalcones: Overcoming cisplatin resistance in CYP1B1-overexpressing lines” (Eur J Med Chem, 2017).
